Calls of active or inactive are those of the source. No cut-off for these calls is given here.
What was measured:
Splenocyte [1] = test: Immunomodulatory activity in C57BL/6 mouse splenocytes bearing TLR7 receptor assessed as IL6 release at 100 ug/ml after 24 hrs by ELISA; format: functional, cell-based
In short: (§1)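 C57BL/6 splenocytes in RPMI 1640 with 10% FBS, penicillin/streptomycin, 2 mM L-glutamine, plated at 5 × 10^6 cells/mL; compounds in PBS added, 37 °C for 24 h. Supernatant IL-12 and IL-6 by ELISA; representative of three independent experiments.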

[2] = biological target: T1, Toll-like receptor 9 (Mus musculus) (UniProt Q9EQU3); test: Activation of mouse TLR9 expressed in HEK293 assessed as induction of NF-kappaB activity reporter gene assay; format: cell-based
T1 sequence (whole entry): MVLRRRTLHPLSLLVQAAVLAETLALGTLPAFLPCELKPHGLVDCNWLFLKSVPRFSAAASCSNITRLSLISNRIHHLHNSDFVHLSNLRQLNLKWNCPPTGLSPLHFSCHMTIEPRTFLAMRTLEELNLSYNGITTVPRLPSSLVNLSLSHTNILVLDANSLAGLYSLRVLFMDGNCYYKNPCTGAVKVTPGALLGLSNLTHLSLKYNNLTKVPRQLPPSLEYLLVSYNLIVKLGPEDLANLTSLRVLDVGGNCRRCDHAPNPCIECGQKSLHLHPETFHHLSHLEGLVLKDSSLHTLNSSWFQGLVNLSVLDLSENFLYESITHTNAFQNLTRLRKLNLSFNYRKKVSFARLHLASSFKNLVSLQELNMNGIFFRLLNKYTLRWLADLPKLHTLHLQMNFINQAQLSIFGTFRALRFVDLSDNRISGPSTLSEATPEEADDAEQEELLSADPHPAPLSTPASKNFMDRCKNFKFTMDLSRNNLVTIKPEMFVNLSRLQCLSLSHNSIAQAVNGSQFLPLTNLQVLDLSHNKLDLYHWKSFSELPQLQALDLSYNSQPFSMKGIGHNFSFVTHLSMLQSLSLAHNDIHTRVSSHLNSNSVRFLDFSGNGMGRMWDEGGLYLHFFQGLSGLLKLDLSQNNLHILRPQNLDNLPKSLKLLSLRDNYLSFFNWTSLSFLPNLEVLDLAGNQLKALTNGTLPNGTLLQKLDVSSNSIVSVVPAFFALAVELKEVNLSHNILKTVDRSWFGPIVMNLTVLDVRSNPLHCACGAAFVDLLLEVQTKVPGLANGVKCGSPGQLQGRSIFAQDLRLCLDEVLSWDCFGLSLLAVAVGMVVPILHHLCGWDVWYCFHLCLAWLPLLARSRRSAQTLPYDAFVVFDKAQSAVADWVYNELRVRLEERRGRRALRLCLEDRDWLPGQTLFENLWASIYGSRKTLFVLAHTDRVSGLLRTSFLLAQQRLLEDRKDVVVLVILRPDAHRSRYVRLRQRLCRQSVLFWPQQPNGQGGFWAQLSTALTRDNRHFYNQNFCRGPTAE

Splenocyte [3] = test: Immunomodulatory activity in C57BL/6 mouse splenocytes bearing TLR7 receptor assessed as IL12 release at 100 ug/ml after 24 hrs by ELISA; format: functional, cell-based; in short: as §1
[4] = biological target: T2, Toll-like receptor 7 (Homo sapiens) (UniProt Q9NYK1); test: Activation of human TLR7 expressed in HEK293XL assessed as fold induction of NF-kappaB activity at 50 ug/ml after 18 hrs by reporter gene assay relative to control
T2 sequence (whole entry): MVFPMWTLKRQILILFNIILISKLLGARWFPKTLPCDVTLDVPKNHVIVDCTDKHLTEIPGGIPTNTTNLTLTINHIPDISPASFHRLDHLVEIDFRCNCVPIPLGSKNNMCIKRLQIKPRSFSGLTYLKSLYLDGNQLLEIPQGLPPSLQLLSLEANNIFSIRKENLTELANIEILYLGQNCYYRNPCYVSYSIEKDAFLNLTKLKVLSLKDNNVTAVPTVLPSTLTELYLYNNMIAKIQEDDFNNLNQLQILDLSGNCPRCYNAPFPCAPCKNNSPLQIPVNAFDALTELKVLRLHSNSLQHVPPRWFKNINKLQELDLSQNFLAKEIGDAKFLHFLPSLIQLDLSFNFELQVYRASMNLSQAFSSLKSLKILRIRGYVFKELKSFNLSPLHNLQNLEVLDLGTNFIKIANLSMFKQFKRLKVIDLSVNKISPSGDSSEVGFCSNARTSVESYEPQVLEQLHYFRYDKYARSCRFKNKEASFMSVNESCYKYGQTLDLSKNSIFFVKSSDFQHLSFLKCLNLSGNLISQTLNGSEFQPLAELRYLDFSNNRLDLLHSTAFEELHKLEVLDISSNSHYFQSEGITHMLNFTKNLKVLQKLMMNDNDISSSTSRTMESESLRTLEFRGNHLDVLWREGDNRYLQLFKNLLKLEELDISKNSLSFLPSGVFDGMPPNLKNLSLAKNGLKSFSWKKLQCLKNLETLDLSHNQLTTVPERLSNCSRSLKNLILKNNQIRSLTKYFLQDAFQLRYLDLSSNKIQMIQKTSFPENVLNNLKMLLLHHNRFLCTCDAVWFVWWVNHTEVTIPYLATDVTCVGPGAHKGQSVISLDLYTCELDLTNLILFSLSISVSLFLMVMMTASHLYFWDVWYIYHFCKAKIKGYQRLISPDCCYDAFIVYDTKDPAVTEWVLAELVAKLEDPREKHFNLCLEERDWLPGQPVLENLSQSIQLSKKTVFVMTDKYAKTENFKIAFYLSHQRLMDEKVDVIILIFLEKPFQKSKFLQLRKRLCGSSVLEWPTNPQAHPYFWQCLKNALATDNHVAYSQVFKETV
In short: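 HEK293 cells stably expressing human TLR7 or TLR8, transiently transfected with SEAP reporter plasmid; medium replaced, SIMRA compounds added, 18 h incubation. Supernatant SEAP measured by QuantiBlue; expressed as fold increase in NF-κB activity over PBS control. Tabulated data at 50 μg/mL, representative of three independent experiments.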

Homo sapiens = species: Homo sapiens; test: Ratio of human TLR7 activity to human TLR8 activity
In short: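 TLR7/TLR8 ratio computed from fold NF-κB (SEAP reporter) activation in HEK293 cells stably expressing human TLR7 versus TLR8, compounds at 50 μg/mL, 18 h exposure; representative of three independent experiments.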

[5] = biological target: Toll-like receptor 3 (Homo sapiens) (UniProt O15455); test: Activation of human TLR3 expressed in HEK293 assessed as induction of NF-kappaB activity reporter gene assay; format: cell-based
Toll-like receptor 3 (Homo sapiens), sequence (O15455 whole entry): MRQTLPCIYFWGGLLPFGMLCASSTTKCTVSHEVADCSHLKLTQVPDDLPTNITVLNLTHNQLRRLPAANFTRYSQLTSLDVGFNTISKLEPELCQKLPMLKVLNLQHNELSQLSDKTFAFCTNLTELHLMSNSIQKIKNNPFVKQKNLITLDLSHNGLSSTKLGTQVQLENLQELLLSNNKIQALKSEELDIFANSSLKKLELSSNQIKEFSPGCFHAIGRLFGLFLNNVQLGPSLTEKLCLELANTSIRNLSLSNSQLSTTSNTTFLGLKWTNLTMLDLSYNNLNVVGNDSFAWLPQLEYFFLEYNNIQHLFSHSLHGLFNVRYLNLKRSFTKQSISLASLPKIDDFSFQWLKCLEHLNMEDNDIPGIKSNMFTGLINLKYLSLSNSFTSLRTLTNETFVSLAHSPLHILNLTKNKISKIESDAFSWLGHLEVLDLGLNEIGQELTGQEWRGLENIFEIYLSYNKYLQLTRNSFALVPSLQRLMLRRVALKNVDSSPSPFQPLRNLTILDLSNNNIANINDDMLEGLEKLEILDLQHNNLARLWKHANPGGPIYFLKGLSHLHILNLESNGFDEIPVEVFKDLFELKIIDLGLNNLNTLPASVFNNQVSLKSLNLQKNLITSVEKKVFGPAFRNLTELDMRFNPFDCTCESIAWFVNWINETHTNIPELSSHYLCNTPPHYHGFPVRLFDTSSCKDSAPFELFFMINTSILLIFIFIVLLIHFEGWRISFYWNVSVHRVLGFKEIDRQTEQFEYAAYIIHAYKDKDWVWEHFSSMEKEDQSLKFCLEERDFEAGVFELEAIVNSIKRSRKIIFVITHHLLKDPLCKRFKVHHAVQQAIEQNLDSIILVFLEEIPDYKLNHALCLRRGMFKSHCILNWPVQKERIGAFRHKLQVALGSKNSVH

Row | Activity (Splenocyte [1]) | Activity [2] | Activity (Splenocyte [3]) | fold change (FC) [4] | Ratio (Homo sapiens) | Activity [5] | SMILES
1 | Active | inactive | Active | 16.8 | 7 | inactive | Nc1ccn([C@@H]2O[C@H](COP(=O)(S)O[C@H]3[C@@H](O)[C@H](n4cnc5c(N)ncnc54)O[C@@H]3CO)[C@@H](OP(=O)(S)OC[C@H]3O[C@@H](n4ccc(=O)[nH]c4=O)[C@H](O)[C@@H]3OP(=O)(S)OC[C@H]3O[C@@H](n4ccc5c(=O)[nH]c(N)nc54)[C@H](O)[C@@H]3OP(=O)(S)OC[C@H]3O[C@@H](n4cnc5c(N)ncnc54)[C@H](O)[C@@H]3OP(=O)(S)OC[C@H]3O[C@@H](n4ccc5c(=O)[nH]c(N)nc54)[C@H](O)[C@@H]3OP(=O)(S)OC[C@H]3O[C@@H](n4cnc5c(N)ncnc54)[C@H](O)[C@@H]3OP(=O)(S)OC[C@H]3O[C@@H](n4ccc5c(=O)[nH]c(N)nc54)[C@H](O)[C@@H]3OP(=O)(S)OC[C@H]3O[C@@H](n4ccc(N)nc4=O)[C@H](O)[C@@H]3OP(=O)(S)OC[C@H]3O[C@@H](n4ccc(=O)[nH]c4=O)[C@H](O)[C@@H]3OP(=O)(S)OC[C@H]3O[C@@H](n4ccc(=O)[nH]c4=O)[C@H](O)[C@@H]3OP(=O)(S)OCC(O)COP(=O)(S)O[C@H]3[C@@H](O)[C@H](n4ccc(=O)[nH]c4=O)O[C@@H]3COP(=O)(S)O[C@H]3[C@@H](O)[C@H](n4ccc(=O)[nH]c4=O)O[C@@H]3COP(=O)(S)O[C@H]3[C@@H](O)[C@H](n4ccc(N)nc4=O)O[C@@H]3COP(=O)(S)O[C@H]3[C@@H](O)[C@H](n4ccc5c(=O)[nH]c(N)nc54)O[C@@H]3COP(=O)(S)O[C@H]3[C@@H](O)[C@H](n4cnc5c(N)ncnc54)O[C@@H]3COP(=O)(S)O[C@H]3[C@@H](O)[C@H](n4ccc5c(=O)[nH]c(N)nc54)O[C@@H]3COP(=O)(S)O[C@H]3[C@@H](O)[C@H](n4cnc5c(N)nc(N)nc54)O[C@@H]3COP(=O)(S)O[C@H]3[C@@H](O)[C@H](n4ccc5c(=O)[nH]c(N)nc54)O[C@@H]3COP(=O)(S)O[C@H]3[C@@H](O)[C@H](n4ccc(=O)[nH]c4=O)O[C@@H]3COP(=O)(S)O[C@H]3[C@@H](O)[C@H](n4ccc(N)nc4=O)O[C@@H]3COP(=O)(S)O[C@H]3[C@@H](O)[C@H](n4cnc5c(N)ncnc54)O[C@@H]3CO)[C@H]2O)c(=O)n1 (some centres not stated)
2 | Active | inactive | Active | 13.7 | 19.6 | inactive | Nc1ccn([C@@H]2O[C@H](COP(=O)(S)O[C@H]3[C@@H](O)[C@H](n4ccc5c(=O)[nH]c(N)nc54)O[C@@H]3COP(=O)(S)O[C@H]3[C@@H](O)[C@H](n4cnc5c(N)ncnc54)O[C@@H]3COP(=O)(S)O[C@H]3[C@@H](O)[C@H](n4cnc5c(N)ncnc54)O[C@@H]3COP(=O)(S)O[C@H]3[C@@H](O)[C@H](n4ccc5c(=O)[nH]c(N)nc54)O[C@@H]3COP(=O)(S)O[C@H]3[C@@H](O)[C@H](n4ccc(=O)[nH]c4=O)O[C@@H]3COP(=O)(S)O[C@H]3[C@@H](O)[C@H](n4ccc(=O)[nH]c4=O)O[C@@H]3COP(=O)(S)O[C@H]3[C@@H](O)[C@H](n4cnc5c(N)ncnc54)O[C@@H]3COP(=O)(S)O[C@H]3[C@@H](O)[C@H](n4cnc5c(N)ncnc54)O[C@@H]3CO)[C@@H](OP(=O)(S)OC[C@H]3O[C@@H](n4ccc(=O)[nH]c4=O)[C@H](O)[C@@H]3OP(=O)(S)OC[C@H]3O[C@@H](n4ccc5c(=O)[nH]c(N)nc54)[C@H](O)[C@@H]3OP(=O)(S)OCC(O)COP(=O)(S)O[C@H]3[C@@H](O)[C@H](n4ccc5c(=O)[nH]c(N)nc54)O[C@@H]3COP(=O)(S)O[C@H]3[C@@H](O)[C@H](n4ccc(=O)[nH]c4=O)O[C@@H]3COP(=O)(S)O[C@H]3[C@@H](O)[C@H](n4ccc(N)nc4=O)O[C@@H]3COP(=O)(S)O[C@H]3[C@@H](O)[C@H](n4ccc5c(=O)[nH]c(N)nc54)O[C@@H]3COP(=O)(S)O[C@H]3[C@@H](O)[C@H](n4cnc5c(N)ncnc54)O[C@@H]3COP(=O)(S)O[C@H]3[C@@H](O)[C@H](n4cnc5c(N)ncnc54)O[C@@H]3COP(=O)(S)O[C@H]3[C@@H](O)[C@H](n4ccc5c(=O)[nH]c(N)nc54)O[C@@H]3COP(=O)(S)O[C@H]3[C@@H](O)[C@H](n4ccc(=O)[nH]c4=O)O[C@@H]3COP(=O)(S)O[C@H]3[C@@H](O)[C@H](n4ccc(=O)[nH]c4=O)O[C@@H]3COP(=O)(S)O[C@H]3[C@@H](O)[C@H](n4cnc5c(N)ncnc54)O[C@@H]3COP(=O)(S)O[C@H]3[C@@H](O)[C@H](n4cnc5c(N)ncnc54)O[C@@H]3CO)[C@H]2O)c(=O)n1 (some centres not stated)
